A selection: hits, their analogues and other compounds. The true share with any hit is near 3.9%.
CRFBP-R2 block: antagonists of CRF-BP/CRF-R2 complex, primary screen, cell-based, HEK293, calcium dye fluorescence, uHTS | 350,000 tested, 0.59% active | AID 588475, 2011 | inhibition, % at 11.8 µM | CRF-induced calcium fluorescence;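 active means inhibition of the ligand-induced calcium signal above about 50% at the single tested concentration, limit read from the data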
CRFBP-R2 agonist: agonists of CRF-BP/CRF-R2 complex, primary screen, cell-based, HEK293, calcium dye fluorescence, uHTS. CRF-binding protein / CRF receptor 2 complex (human). calcium dye fluorescence (FLIPR); percent of saturating CRF peptide response. activation, % at 13.2 µM. 350,000 tested, 0.46% active;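 active means activation of at least 50%, plus an integration ratio under a set limit after plate pattern correction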
TAAR1 ag: human TAAR1 agonists, primary screen, Fluo-8 calcium fluorescence, CHO RD-HGA16 cells; Trace amine-associated receptor 1 (Homo sapiens), Q96RJ0; activation, % at 3 µM; 360,000 tested, 0.99% active; vehicle wells 0%, saturating PEA agonist 100%;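 active means activation above the mean activation of all test compounds in the run plus 3 SD, cut at about 38% in these data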
Target sequence (Q96RJ0 whole entry, looked up): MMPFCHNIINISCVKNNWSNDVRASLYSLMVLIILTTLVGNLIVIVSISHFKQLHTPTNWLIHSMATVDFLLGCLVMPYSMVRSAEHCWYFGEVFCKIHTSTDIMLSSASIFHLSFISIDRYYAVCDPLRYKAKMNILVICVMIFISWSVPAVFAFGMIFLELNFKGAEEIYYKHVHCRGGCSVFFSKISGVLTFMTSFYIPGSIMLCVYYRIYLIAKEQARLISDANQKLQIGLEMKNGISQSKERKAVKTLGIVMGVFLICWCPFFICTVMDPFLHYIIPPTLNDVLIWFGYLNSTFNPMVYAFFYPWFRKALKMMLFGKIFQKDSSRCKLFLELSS
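System: CHO-derived RD-HGA16 cells with stable Gα16 and human TAAR1. Times: 17-24 h plating, Fluo-8 75 min 37 °C, 30 min RT. Measured by: calcium-sensitive Fluo-8 signal, excitation 470-495, emission 515-575 nm. Read-out basis: % activation relative to PEA EC100 response. Control set: DMSO and PEA EC100. Repeats: no replicates (n 1).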
TMEM16A inh: TMEM16A chloride channel inhibitors, primary screen, cell-based, HTS; Anoctamin-1 (Mus musculus), Q8BHY3; HEK293 TMEM16A/YFP iodide influx fluorescence, ionomycin; normalized B-score (activity score, 25-100; higher = stronger inhibition) at 10 µM; 310,000 tested, 1.2% active;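 active means ratio plate-corrected score three or more library SD toward inhibition, starting fluorescence score within five deviations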;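 further: score derived from kinetic fluorescence span divided by baseline fluorescence per well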
TAAR1 antag: human TAAR1 antagonists, primary screen, Fluo-8 calcium fluorescence, CHO RD-HGA16 cells; Trace amine-associated receptor 1 (Homo sapiens), Q96RJ0; antagonist; inhibition, % at 3 µM; 360,000 tested, 1.5% active; AID 624466, 2012;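 active means inhibition above a per-plate cutoff, the mean inhibition of test compounds on that plate plus 3 SD, cut at about 49% in these data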
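System: CHO RD-HGA16 cells bearing hTAAR1. Reagent: EC80 β-phenethylamine stimulus. Schedule: seeding 17-24 h prior, 75-min 37 °C, 30-min RT dye loading. Signal: Fluo-8 intracellular calcium dye fluorescence, real-time kinetic reads. Read-out: % inhibition from peak post-agonist over basal fluorescence ratio. Benchmarks: vehicle wells and EC80 agonist wells. Replicates: n of 1.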
TMEM16A act: TMEM16A chloride channel activators or potentiators, primary screen, cell-based, HTS | AID 623877, 2012 | HEK293 TMEM16A/YFP-H148Q/I152L, iodide quench fluorescence; active compounds read low | 340,000 tested, 0.3% active | B-score at 10 µM | Anoctamin-1 (Mus musculus), Q8BHY3;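 active means fluorescence-ratio B-score plate-corrected deviation score at least 3 library SD below zero, with starting fluorescence score within 5 deviations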;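 further: channel opened by trigger with iodide after compound preincubation; score built on the fluorescence ratio of max minus min over baseline; more negative score means more quench and so TMEM16A activation or potentiation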
TMEM16A reconf: TMEM16A chloride channel inhibitors, confirmation, cell-based, re-confirmation | shares compounds with TMEM16A inh | 2,300 tested, 39% active | HEK293 TMEM16A/YFP-H148Q, iodide quench fluorescence; ionomycin added to raise cell calcium | inhibition, % at 10 µM;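 active means mean duplicate percent inhibition, scaled so buffer wells are 0 and the reference blocker 100, over three buffer SD above buffer mean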
HEK293 Ca mobil: calcium mobilization in TMEM16A/YFP HEK293 cells, confirmation, counter-screen for TMEM16A inhibitor project. shares compounds with TMEM16A inh. Fluo4 calcium mobilization. calcium response (% of ionomycin), % at 10 µM. 2,300 tested, 2% active;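 active means duplicate-averaged calcium signal over 20% of the ionomycin maximum, relative to buffer baseline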;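 further: each well's signal is peak minus trough fluorescence divided by its pre-addition baseline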
Parental YFP cnt: iodide YFP quench changes in parental YFP-HEK293, counter-screen for TMEM16A inhibitor project, cell-based. shares compounds with TMEM16A inh. 2,300 tested, under 10 active. YFP ratio F(max-min)/F0 at 10 µM. ionomycin;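 active means yellow fluorescent protein signal ratio exceeding the buffer control mean by over 5 SD of those controls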;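 further: ratio is mean of duplicate wells from kinetic YFP trace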
ClC-1 inh: ClC-1 chloride channel inhibition, selectivity assay for TMEM16A inhibitor project, cell-based, voltage-dependent ClC-1. shares compounds with TMEM16A inh. CHO ClC-1-YFP, iodide influx fluorescence quench; iodide control reads 0, buffer control 100. AID 652236, 2013. 2,300 tested, under 10 active. ratio percent, % at 10 µM;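 active means duplicate-mean ratio percent above the mean of iodide-only control wells, which defines zero, plus 5 of their SD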;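 further: higher percent means stronger block of ClC-1 iodide influx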
A number is an active result.

Screening C=CCn1c(C)cc(C(=O)CSc2nc3ccccc3[nH]2)c1C returned CRFBP-R2 block inactive, CRFBP-R2 agonist inactive, TAAR1 ag inactive, TMEM16A inh 25, TAAR1 antag 60, TMEM16A act inactive, TMEM16A reconf 43%, HEK293 Ca mobil inactive, Parental YFP cnt inactive and ClC-1 inh inactive.
Screening O=C(NCC[C@H]1CC[C@@H](NC(=O)C2CCOCC2)[C@@H](CO)O1)Nc1ccc(Cl)cc1 returned TAAR1 ag inactive and TAAR1 antag inactive.
`COc1ccc(CN(C)Cc2nc(Cc3cccc(F)c3)no2)c2cccnc12` gave CRFBP-R2 block inactive, CRFBP-R2 agonist inactive, TAAR1 ag inactive, TMEM16A inh 25, TAAR1 antag inactive, TMEM16A act inactive, TMEM16A reconf inactive, HEK293 Ca mobil inactive, Parental YFP cnt inactive and ClC-1 inh inactive.
For O=C(CSc1ccccc1F)NCC(c1ccco1)N1CCCCC1 (stereo unspecified) the results were CRFBP-R2 block inactive, CRFBP-R2 agonist inactive, TAAR1 ag inactive and TAAR1 antag inactive.
CCN(CC(=O)Nc1cc(Cl)ccc1C)c1ncnc2sc(C)c(C)c12 was read as CRFBP-R2 block inactive, CRFBP-R2 agonist inactive, TAAR1 ag inactive, TMEM16A inh inactive, TAAR1 antag inactive and TMEM16A act inactive.
For O=C(CSc1nnc(NC(=O)c2c(F)cccc2F)s1)NCc1ccc(F)cc1 the results were CRFBP-R2 block inactive, CRFBP-R2 agonist inactive, TAAR1 ag inactive, TMEM16A inh inactive, TAAR1 antag inactive and TMEM16A act inactive.
Nc1ccc(Cn2ccc3c4c(N)nc(N)nc4ccc32)cc1 was read as CRFBP-R2 block inactive, CRFBP-R2 agonist inactive, TAAR1 ag inactive, TAAR1 antag inactive and TMEM16A act inactive.
For COc1cc(C(=O)N2CCC2(C)C(=O)NC(C)C)cc(OC)c1OC (stereo unspecified) the results were TAAR1 ag inactive and TAAR1 antag inactive.
Cc1ccc(NC(=O)c2ccc(CN3CCc4ccccc4C3)cc2)cc1 was read as CRFBP-R2 block inactive, CRFBP-R2 agonist inactive, TAAR1 ag inactive, TMEM16A inh 25, TAAR1 antag inactive, TMEM16A act inactive, TMEM16A reconf inactive, HEK293 Ca mobil inactive, Parental YFP cnt inactive and ClC-1 inh inactive.
Screening COc1ccc(NC(=O)c2ccc3nccnc3c2)cc1 returned CRFBP-R2 block inactive, CRFBP-R2 agonist inactive, TAAR1 ag inactive, TMEM16A inh 100, TAAR1 antag inactive, TMEM16A act inactive, TMEM16A reconf inactive, HEK293 Ca mobil inactive, Parental YFP cnt inactive and ClC-1 inh inactive.
For O=C(COC(=O)COc1ccccc1[N+](=O)[O-])NC1CCCCC1 the results were CRFBP-R2 block inactive, CRFBP-R2 agonist inactive, TAAR1 ag inactive, TAAR1 antag inactive and TMEM16A act inactive.
Screening Cn1c(=O)oc2cc(S(=O)(=O)NCCC(=O)NC3CCCC3)ccc21 returned CRFBP-R2 block inactive, CRFBP-R2 agonist inactive, TAAR1 ag inactive, TMEM16A inh 100, TAAR1 antag inactive, TMEM16A act inactive, TMEM16A reconf inactive, HEK293 Ca mobil inactive, Parental YFP cnt inactive and ClC-1 inh inactive.
For CCOC(=O)c1ccc2c(c1)nc(C1CCN(S(=O)(=O)c3cccs3)CC1)n2CC the results were CRFBP-R2 block inactive, CRFBP-R2 agonist inactive, TAAR1 ag inactive, TMEM16A inh 25, TAAR1 antag inactive, TMEM16A act inactive, TMEM16A reconf inactive, HEK293 Ca mobil inactive, Parental YFP cnt inactive and ClC-1 inh inactive.
CC(C)(C)c1csc(SCC(=O)Nc2ccc(Cl)cn2)n1 was read as CRFBP-R2 block inactive, CRFBP-R2 agonist inactive, TAAR1 ag inactive, TMEM16A inh 100, TAAR1 antag inactive, TMEM16A act inactive, TMEM16A reconf inactive, HEK293 Ca mobil inactive, Parental YFP cnt inactive and ClC-1 inh inactive.
CC(C)(C)c1ccc(C(=O)Nc2ccc(CN3CCS(=O)(=O)CC3)cc2)cc1 was read as CRFBP-R2 block inactive, CRFBP-R2 agonist inactive, TAAR1 ag inactive, TMEM16A inh 25, TAAR1 antag inactive, TMEM16A act inactive, TMEM16A reconf 20%, HEK293 Ca mobil inactive, Parental YFP cnt inactive and ClC-1 inh inactive.
`CC1Sc2ccc(S(=O)(=O)NCCc3ccc(S(N)(=O)=O)cc3)cc2NC1=O` (stereo unspecified) gave CRFBP-R2 block inactive, CRFBP-R2 agonist inactive, TAAR1 ag inactive, TMEM16A inh inactive, TAAR1 antag inactive and TMEM16A act inactive.
`CC1CCCN(C(=O)COC(=O)c2cccc(NS(=O)(=O)c3ccccc3)c2)C1` (stereo unspecified) gave CRFBP-R2 block inactive, CRFBP-R2 agonist inactive, TAAR1 ag inactive, TMEM16A inh inactive, TAAR1 antag inactive and TMEM16A act inactive.
For COc1ccc(C(=O)NCC2(c3ccc(OC)c(OC)c3)CCCC2)c(OC)c1 the results were CRFBP-R2 block inactive, CRFBP-R2 agonist inactive, TAAR1 ag inactive, TMEM16A inh inactive, TAAR1 antag inactive and TMEM16A act inactive.
O=C(N/N=C/c1ccncc1)c1ccc(COc2cccc3cccnc23)cc1 was read as CRFBP-R2 block inactive, CRFBP-R2 agonist inactive, TAAR1 ag inactive, TMEM16A inh inactive, TAAR1 antag inactive and TMEM16A act inactive.
